Source: PubChem
STAT3 act: increases IL-6 driven STAT3 reporter signal. U3A cells, IL-6 STAT3-luciferase reporter, luminescence; 100% = signal with IL-6 EC80 alone. activation (% of control), % at 5.6 µM. 0.91% of 190,000 active;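 active = activation above the screen-wide mean of compound activation plus 3 SD, cut at about 130% in these data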;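 note: 0% = background luminescence of wells with medium and substrate only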
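System – human U3A cells carrying STAT3-luciferase construct · Probe or stimulus – Interleukin-6, 33 ng/mL · Schedule – compound 1 h, then IL-6 6 h at 37 °C · Signal – luminescence from STAT3-driven luciferase reporter · Evaluation – percent of IL-6-only median luminescence · Benchmarks – IL-6-only high control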
PPC-1+TRAIL kill: PPC-1 cancer cell killing with TRAIL present. AID 1443. 0.41% of 220,000 active. cell killing (% activity), % at 4 µM or 5 µM. PPC-1 cells + TRAIL, ATPLite viability luminescence;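 active = cell killing above 50% in the first pass at 4 µM, then a duplicate retest at 5 µM averaging 50% or more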;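 note: plate controls were cells with TRAIL plus DMSO for no effect and medium-only wells lacking cells for full effect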
STAT1 blocker: STAT1 signaling inhibition; AID 920; 0.35% of 200,000 active; inhibition, % at 5.5 µM; NIH 3T3 STAT1-luciferase reporter, IFN-gamma, luminescence;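 active = inhibition above a set limit, the mean inhibition across all tested compounds plus 3 SD, cut at about 34% in these data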;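 note: 0% = IFN-gamma with DMSO and 100% = IFN-gamma with 300 µM nifuroxazide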
STAT3 blocker: reduces IL-6 driven STAT3 reporter signal; AID 862; 0.89% of 190,000 active; inhibition, % at 5.5 µM; U3A cells, IL-6 STAT3-luciferase reporter, luminescence; host cell line lacks STAT1;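 active = inhibition above the mean inhibition across all screened compounds plus 3 SD, cut at about 44% in these data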;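 note: 0% = DMSO only wells and 100% = 100 µM nifuroxazide control wells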
TRAIL sens C8: sensitizes caspase-8 expressing cells to TRAIL; NB7+C8 cells + TRAIL, ATPlite viability luminescence; inhibition (viability loss, TRAIL sensitization), % at 10 µM; 1% of 360,000 active;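 active = compounds causing at least 50% loss of cell viability in the single-dose screen, relative to plate controls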
The depositor's hits bear a star; nt = no result shown. Compounds with a hit are over-represented: about 1.8% of the library has one in this group of screens.

SMILES	STAT3 act	PPC-1+TRAIL kill	STAT1 blocker	STAT3 blocker	TRAIL sens C8
O=C(/C=C/NNC(=O)c1ccccc1)c1ccc([N+](=O)[O-])cc1	95	40	-8	8	50*
CC(=O)CSc1ccc(-c2nc3ccccc3[nH]2)cn1	nt	nt	nt	nt	75*
COc1ccc(OCc2cccc(C(=O)O)c2)cc1	nt	34	nt	nt	62*
Cc1cc(C)n(-c2nc(-c3cccc(Cl)c3)cs2)n1	128	14	-4	-27	15
Cn1c(NCCOc2ccccc2Cl)nc2cc(-c3ccc(F)cc3)sc2c1=O	nt	nt	nt	nt	11
CCCNC(=O)C1(C)CCN(C(=O)c2cccc(C(F)(F)F)c2)C1 (stereo not given)	nt	nt	nt	nt	-13
Nc1ccc2nc(-c3ccccc3)[nH]c2c1	109	38	-34	-9	26
COc1ccc(-n2nc3cc(C)c(N)c(Br)c3n2)cc1	165*	41	-73	-69	34
COCCCNc1ccn2nc(-c3cccc(Cl)c3)cc2n1	nt	nt	nt	nt	19
O=C(CCl)N1N=C(c2ccco2)CC1c1cccs1 (stereo not given)	77	5	24	29	92*
COc1ccc(OC)c(-c2csc(NC(=O)COC(=O)c3ccc(NC(=O)CC#N)cc3)n2)c1	nt	nt	nt	nt	7
Cc1cc(C)c(C#N)c(Sc2ccccc2N)n1	168*	23	-43	-77	4
COc1cc2c(cc1OC)C(C)N(C(=O)C1=NN(c3cccc(C)c3)C(=O)CC1)CC2 (stereo not given)	nt	nt	nt	nt	-17
O=C1NC[C@H](Cc2ccccc2)N(C[C@@H]2CCCN2C[C@H](Cc2ccc(O)cc2)N2C[C@H](Cc3ccccc3)N(CCc3ccccc3)C(=O)C2=O)C1=O	nt	nt	nt	nt	-9
Cc1ccc(C2(C)NC(=O)N(CC(=O)Nc3ccc(S(=O)(=O)Nc4nccs4)cc3)C2=O)cc1 (stereo not given)	nt	nt	nt	nt	13
O=C1CC2CCCC(C1)S2=O (stereo not given)	nt	nt	nt	nt	-9
Clc1ccc(/C=N/Nc2nnc(-c3ncc[nH]3)c3ccccc23)cc1	116	28	-15	-17	54*
CC(=O)Oc1c(S(=O)(=O)c2ccc(C)cc2)c(C)nn1C(C)(C)C	121	21	-1	-22	12
CCOc1ccc(NC(C(=O)Nc2cccc(C(C)=O)c2)c2ccccc2)cc1 (stereo not given)	98	3	3	6	-27
CCOC(=O)c1ccc(NC(=O)c2nc(S(=O)(=O)Cc3ccccc3)ncc2Cl)cc1	nt	nt	nt	nt	78*
CC(C)C[C@H]1CNC(=S)N1CC1CCN(CC2CCC(C(C)(C)C)CC2)CC1 (stereo not given in full)	nt	nt	nt	nt	13
CCCn1nc(C(=O)OCC(=O)Nc2ccc(C(N)=O)cc2)c2ccccc2c1=O	nt	nt	nt	nt	-29
S=c1[nH]ncn1/N=C/c1ccc(Br)cc1	94	-1	-6	8	-7
COc1cc(C2CC(c3cccs3)=NN2C(=O)CCl)ccc1OC(F)F (stereo not given)	nt	nt	nt	nt	95*
CC(C)CN(C(=O)COC(=O)CCSc1ccc(Cl)cc1)c1c(N)n(Cc2ccccc2)c(=O)[nH]c1=O	nt	nt	nt	nt	19
SMILES	STAT3 act	PPC-1+TRAIL kill	STAT1 blocker	STAT3 blocker	TRAIL sens C8
Cn1c(CC(=O)Nc2ccccc2F)nnc1SCC(=O)NC1=NCCS1	nt	nt	nt	nt	5
COc1ccc2cc1Oc1ccc(cc1)C[C@H]1c3c(cc(OC)c4c3Oc3c(ccc5c3[C@H](C2)N(C)CC5)O4)CCN1C	nt	nt	nt	nt	88*
CC1(C)C=C(c2ccc(C=O)s2)CC(C)(C)N1C=O	104	62*	10	-7	22
O=c1oc2ccccc2cc1-c1nc2c(s1)CCc1ccccc1-2	134*	-6	-4	-39	-2
CCCNC(=O)C1(C)CCCN(C(=O)COc2ccc(Cl)cc2Cl)C1 (stereo not given)	nt	nt	nt	nt	-10
CCCc1nc2ccccc2n1C(CCSC)C(=O)NC(C)(C)C (stereo not given)	nt	nt	nt	nt	3
O=C(O)CCS(=O)(=O)c1nc(-c2cccs2)cc(C(F)(F)F)n1	95	-8	27	12	-17
CCOC(=O)c1cn2nc(N3CCCCC3)ccc2n1	nt	32	nt	nt	53*
COc1ccc(-c2cc(CNc3nc(NC(C)C)nc4cc(-c5ccccc5)sc34)on2)cc1	nt	nt	nt	nt	80*
CCC(C)c1ccc(NC(=O)c2ccco2)cc1 (stereo not given)	nt	nt	nt	nt	73*
COc1ccc(/C=C2/Sc3ccc(C(=O)NCCN4CCCCCC4)cc3NC2=O)cc1	nt	nt	nt	nt	79*
COc1ccccc1NC(CC(=O)c1ccccc1)C(=O)OCC(=O)c1ccc(C)c(C)c1 (stereo not given)	107	29	-26	-8	58*
Cc1cc(C)c(S(=O)(=O)Nc2cc(SCC(=O)O)c(O)c3ccccc23)cc1C	135*	21	4	-42	nt
COc1ccc(C(=O)O/N=C(\N)c2ccccn2)cc1	nt	nt	nt	nt	92*
O=C(CCN1C(=O)NC2(CCCC2)C1=O)Nc1ccc(-c2nc3ccccc3s2)cc1	nt	nt	nt	nt	56*
CC(C)C[C@H](NC(=O)c1nc[nH]c1C(=O)N[C@@H](CCCCNC(=O)OC(C)(C)C)C(=O)OC(C)(C)C)C(=O)OCc1ccccc1	nt	nt	nt	nt	63*
O=C(C[C@@H]1C/C=C/CC[C@H](Cc2ccc(F)cc2)C(=O)OC[C@@H](Cc2ccccc2)NC1=O)N[C@H](CO)Cc1ccccc1	nt	nt	nt	nt	77*
O=C(Nc1ccc2ccccc2c1)c1ccc(Cl)cc1Cl	nt	41	nt	nt	61*
Cc1ccc2nc(-c3ccc(SCC(=O)O)nc3)[nH]c2c1	93	30	5	10	48
NNc1ccc2c(C(F)(F)F)cc(C(F)(F)F)nc2n1	105	15	3	-4	43
